Compound activity: PubChem BioAssay, several laboratories
AI-2 QS modul: modulates the Vibrio harveyi AI-2 quorum sensing system; 300,000 tested, 0.4% active; activity change, % at 7.5 µM; Vibrio harveyi JMH597 AI-2 luminescence/OD600 ratio, 9 h; stronger effect = lower value; strain lacks LuxN and CqsS sensors; 0 = neutral-control median; in the data active = activity change below about -75%, passing the limit was not always enough;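 also: luminescence divided by OD600 gain over 9 h not by final OD600 alone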
KCNQ1 inh: inhibitors of human KCNQ1 potassium channel; CHO-K1 KCNQ1, FluxOR thallium flux fluorescence; stronger effect = higher value; B-score at 10 µM; 310,000 tested, 1.3% active;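 active = compounds whose thallium flux B-score, printed positive for inhibition, exceeds three library SD while starting fluorescence stays within three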;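 also: channel opened by potassium depolarization with thallium stimulus after 20 min compound exposure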
Mot1-301 SUMO: blocks SUMOylation pathway, rescuing yeast Mot1-301 growth. growth rescue, % at 18.8 µM. AID 2716. S. cerevisiae Mot1-301 growth rescue, ATP luminescence, 38.5C; percent above DMSO median, 100 means doubled. 320,000 tested, 1% active;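 active = every valid replicate shows activation above 250% relative to neutral control wells; inactive = the rest, any valid replicate at or below 250%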;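 also: OY570 slx delta 5 strain wells were the positive control but not used for scaling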
hERG protect: hERG (human) protection from proarrhythmic block. Q12809. CHO-hERG, FluxOR thallium flux, dofetilide IC70 present. activation (rescue from dofetilide block), less the hit threshold, % at 10 µM. 310,000 tested, 0.51% active;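 active = activation above the mean of controls blocked by dofetilide plus 5 SD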;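 also: thallium influx through hERG after potassium depolarization seen as dye fluorescence rise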
KCC2 mod: modulates chloride dependent transport by human KCC2 | 190,000 tested, 2.2% active | KCC2 cells, thallium flux FluoZin-2 fluorescence | Q9H2X9 | B-score of Tl+ flux slope (higher = more flux/activation; lower = inhibition) at 10 µM;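 active = thallium flux slope and its plate-corrected score both differing from the plate sample mean at a set confidence after two filtering rounds, in either direction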;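 also: slope of fluorescence scaled to starting intensity during 10 to 20 s after thallium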
KCNQ1 act: human KCNQ1 channel potentiation or activation. B-score at 10 µM. 310,000 tested, 0.35% active. CHO-K1 KCNQ1, thallium flux FluxOR fluorescence; stronger effect = higher value;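 active = fluorescence ratio B-score, a plate-corrected score, at least three library SD, with initial intensity B-score within 5 SD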
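Medium – assay buffer, equal DMSO in all wells · Material – CHO-K1 cell line with stable KCNQ1 potassium channel expression · Signal – kinetic FluxOR thallium fluorescence, 10-s 1-Hz baseline, 110-s post-stimulus read · Compound – single concentration per compound, DMSO matched to controls · Schedule – 37 °C overnight plating, 90-min dark dye load, 20-min compound pretreatment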
Starred values were filed as active, the others as inactive. This is a sample that favours compounds with a hit; in the whole collection about 4.2% have one here.

Screening COc1ccccc1N(Cc1ccccc1)S(=O)(=O)c1cccc(C(=O)Nc2ccc(C)cn2)c1 returned AI-2 QS modul 28, KCNQ1 inh 6*, Mot1-301 SUMO 12, hERG protect -18 and KCNQ1 act inactive.
Screening Cc1ccc(CSc2ccc(-c3ccco3)nn2)cc1 returned AI-2 QS modul -86*, KCNQ1 inh inactive, Mot1-301 SUMO -1, hERG protect -10, KCC2 mod -1.4 and KCNQ1 act inactive.
Screening Cc1ccc(C(=O)NNC(=O)c2cccc(Br)c2)cc1 returned KCNQ1 inh inactive, Mot1-301 SUMO -15, hERG protect 11* and KCNQ1 act inactive.
For Cc1cccc(-c2ncc(CN3CCCC(CO)(Cc4ccccc4C)C3)cn2)c1 (configuration not stated) the results were AI-2 QS modul 30, KCNQ1 inh inactive, Mot1-301 SUMO -28, hERG protect -17, KCC2 mod -1.2 and KCNQ1 act inactive.
For COC(=O)[C@H](C)NC(=O)Nc1cc(Cl)ccc1C the results were AI-2 QS modul 9, KCNQ1 inh inactive, Mot1-301 SUMO -5, hERG protect 1 and KCNQ1 act 13*.
`CCOP(=O)(OCC)C(NC(=O)c1cccs1)c1ccccc1` (configuration not stated) gave AI-2 QS modul 5, KCNQ1 inh inactive, Mot1-301 SUMO -8, hERG protect -6 and KCNQ1 act inactive.
`CN(CC(=O)NCCc1ccccc1)S(=O)(=O)c1cccc2nsnc12` gave AI-2 QS modul -12, KCNQ1 inh inactive, Mot1-301 SUMO 71, hERG protect -9, KCC2 mod -0.7 and KCNQ1 act inactive.
COc1ccccc1-c1nc2s/c(=C\c3cccs3)c(=O)n2n1 was read as AI-2 QS modul 6, KCNQ1 inh inactive, Mot1-301 SUMO -8, hERG protect -5, KCC2 mod 1.5 and KCNQ1 act inactive.
CCCc1cc(=O)[nH]c(SCC(=O)N2c3ccccc3CC2C)n1 (configuration not stated) was read as Mot1-301 SUMO -3.
Cc1nc2c(C(=O)N3CCN(c4ccccn4)CC3)cnn2c(C)c1Cc1cccc(Cl)c1 was read as AI-2 QS modul 14, KCNQ1 inh inactive, Mot1-301 SUMO 15, hERG protect -18, KCC2 mod -1.1 and KCNQ1 act 7*.
Screening COc1ccc2c(C(=O)CN3CCN(c4ccccc4)CC3)c[nH]c2c1 returned AI-2 QS modul 23, KCNQ1 inh inactive, Mot1-301 SUMO -2, hERG protect -6, KCC2 mod -1.8 and KCNQ1 act inactive.
Screening COc1ccc(/C=N/n2c(-c3cccs3)n[nH]c2=S)cc1 returned AI-2 QS modul 43, KCNQ1 inh inactive, Mot1-301 SUMO 0, hERG protect -7, KCC2 mod 31* and KCNQ1 act inactive.
CCCCn1c(N)c(N(CC(C)C)C(=O)CSc2ccccc2C)c(=O)[nH]c1=O was read as AI-2 QS modul 21, KCNQ1 inh inactive, Mot1-301 SUMO -14, hERG protect -12 and KCNQ1 act inactive.
For Cc1ccc(OCCCn2ccnc2)cc1C the results were AI-2 QS modul 6, KCNQ1 inh inactive, Mot1-301 SUMO 22, hERG protect -7, KCC2 mod 0.32 and KCNQ1 act inactive.
CCOC(=O)C1=C(c2ccccc2)NC(=O)NC1c1ccc(OC)c(OC)c1 (configuration not stated) was read as AI-2 QS modul 11, KCNQ1 inh inactive, Mot1-301 SUMO 2, hERG protect 5.7*, KCC2 mod -0.59 and KCNQ1 act inactive.
O=C(Nc1ccccc1N1CCCC1)c1ccccc1F was read as AI-2 QS modul -3, KCNQ1 inh inactive, Mot1-301 SUMO 12, hERG protect -2 and KCNQ1 act inactive.
For Brc1ccc(-c2cn3nc4c(nc3n2)CCCC4)cc1 the results were AI-2 QS modul 14, KCNQ1 inh inactive, Mot1-301 SUMO -4, hERG protect -9 and KCNQ1 act inactive.
